Compounds with a hit are over-represented: about 4.6% of the library has one in this group of screens.
Arr AP2 block = inhibitors of human beta-arrestin and AP2 interaction | FITC-arrestin peptide / GST-AP2 beads, flow cytometry; AP2 beta2 appendage carries R879A mutation | inhibition, % at 10 µM | actives 0.31% (n = 340,000);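 active = inhibition above a set limit, near 3 SD of compounds lacking own fluorescence, cut at about 54% in these data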
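Material – GST-tagged AP2 beta2-adaptin appendage (R879A) on 4 µm glutathione beads · Probe or stimulus – fluorescein-tagged arrestin peptide at 50 nM final · Timing – 12 min plus 1 h, RT · Detection – bead flow cytometry, FITC channel · Read-out basis – inhibition as reduced fluorescein signal on beads, percent · Medium – PBS plus Tween 20 (0.05%) and BSA (0.1%)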
NLRP3 yeast inh = inhibitors of NALP3 inflammasome in yeast; inhibition, % at 10 µM; actives 0.39% (n = 330,000); Yeast reconstituted NLRP3/ASC/caspase-1, beta-gal luminescence, 24 h;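 active = inhibition of 50% or more; inactive = inhibition below 50%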
PolyA inhibitor = yeast polyadenylation inhibition | actives 0.02% (n = 300,000) | AID 1875 | S. cerevisiae SKY197-pL101 polyadenylation reporter, beta-gal luminescence; efflux-impaired pdr1/pdr3 knockout yeast; score 100 = 6 SD above DMSO | activity score, % at 12 µM;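 active = lowest replicate activity score at least 50, where 100 means six control SD above control mean; inconclusive = lowest score under 50 but half or more replicates reach 50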;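 also: yeast exposed to compound for 9 h at 30 °C; higher score means more reporter readthrough which indicates perturbed polyadenylation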
ALR inh = blocks human ALR sulfhydryl oxidase activity; P55789; actives 3.8% (n = 290,000); purified ALR, DTT oxidation, H2O2 HRP-luminol luminescence; AID 485317; inhibition, % (concentration not given with the values);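 active = mean replicate inhibition above about 79%, with every replicate also reaching it, limit read from the data; inconclusive = only one of the two criteria met; inactive = mean below limit and not every replicate reaching it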
Pemphigus Ab inh = human desmoglein-3 autoantibody binding inhibition; P32926; DSG3-coupled beads, scFv-anti-DSG3-GFP binding, flow cytometry; stronger effect = lower value; binding (percent of control), % at 10 µM; actives 0.48% (n = 310,000); AID 588358;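 active = binding more than 3 SD below its plate's average and above zero; inconclusive = below that plate limit but binding exactly zero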;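 also: hits lower antibody fragment binding to DSG3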
NALP1 yeast inh = blocks the NALP1 inflammasome reconstituted in yeast; S. cerevisiae NALP1/ASC/caspase-1 growth, X-gal OD620, 72 h; actives 0.61% (n = 280,000); inhibition, % at 10 µM; in the data active = inhibition mostly above about 24%, no sharp cut-off; inactive = mostly below about 32%
Arr-AP2 CP1 = inhibitors of human beta-arrestin and AP2 interaction; shares compounds with Arr AP2 block; GST-AP2 beads, FITC arrestin peptide binding, flow cytometry; GST-fused beta2-adaptin appendage, R879A mutant; inhibition, % at 10 µM; actives 2% (n = 1,300); AID 504908;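 active = inhibition above a set limit, roughly 3 SD of non-fluorescent compound noise, cut at about 38% in these data; inactive = inhibition at or below that limit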;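 also: loss of bead fluorescence from 50 nM FITC arrestin peptide bound to appendage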
GST GSH counter = disrupts GST binding to glutathione beads, arrestin-AP2 artifact. shares compounds with Arr AP2 block. GST-fluorescein binding to GSH beads, fluorescence, counter-screen. inhibition, % at 10 µM. actives 2% (n = 1,300);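 active = inhibition above 50%, about 3 SD of the inhibition seen with non-fluorescent compounds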;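 also: fluorescein maleimide labelled GST captured on 4 micron glutathione beads; higher means more loss of bead fluorescence from quenching or blocked binding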
Numbers stand for hits.

How did COc1cccc(OC)c1C(=O)Nc1cc(C)nn1-c1nc2ccccc2[nH]1 do in these assays?
Arr AP2 block: inactive; NLRP3 yeast inh: inactive; PolyA inhibitor: inactive; ALR inh: inactive; Pemphigus Ab inh: inactive; NALP1 yeast inh: inactive; Arr-AP2 CP1: inactive; GST GSH counter: inactive

How did O=C(O)COc1cccc(/C=C2/SC(=S)N(Cc3ccccc3)C2=O)c1 do in these assays?
Arr AP2 block: inactive; NLRP3 yeast inh: inactive; PolyA inhibitor: inactive; ALR inh: inactive; Pemphigus Ab inh: inactive; NALP1 yeast inh: inactive

How did CN(C)c1ccc(/C=C/c2cccc[n+]2[O-])cc1 do in these assays?
Arr AP2 block: inactive; NLRP3 yeast inh: inactive; PolyA inhibitor: inactive; ALR inh: inconclusive; Pemphigus Ab inh: inactive; NALP1 yeast inh: inactive

What do the screens show for `O=C(COC(=O)c1c2c(nc3ccccc13)/C(=C/c1ccco1)CC2)NC1CCCC1`?
Arr AP2 block: inactive; PolyA inhibitor: inactive; Pemphigus Ab inh: inactive; NALP1 yeast inh: inactive

What do the screens show for `Cn1c(SCC(=O)NC2CCCC2)nnc1-c1ccccn1`?
Arr AP2 block: 60.0; NLRP3 yeast inh: inactive; PolyA inhibitor: inactive; ALR inh: inactive; Pemphigus Ab inh: inactive; NALP1 yeast inh: inactive; Arr-AP2 CP1: inactive; GST GSH counter: inactive

How did CC12CCC(=O)N1C(C(=O)OCC(=O)Nc1ccc(C(F)(F)F)cc1)CS2 (stereo unspecified) do in these assays?
Arr AP2 block: inactive; NLRP3 yeast inh: inactive; ALR inh: inactive; Pemphigus Ab inh: inactive; Arr-AP2 CP1: inactive; GST GSH counter: inactive

How did O=C(NCCc1cccc(F)c1)C1CCC(=O)N(CCCc2ccccc2)C1 (stereo unspecified) do in these assays?
Arr AP2 block: 62; NLRP3 yeast inh: inactive; PolyA inhibitor: inactive; ALR inh: inactive; Pemphigus Ab inh: inactive; NALP1 yeast inh: inactive; Arr-AP2 CP1: inactive; GST GSH counter: inactive

Results for CN(C)c1ccc(NC(=O)CSc2nc(N)c(C(=O)Nc3ccc(N(C)C)cc3)s2)cc1 ?
Arr AP2 block: inactive; NLRP3 yeast inh: inactive; PolyA inhibitor: inactive; ALR inh: inactive; Pemphigus Ab inh: inactive; NALP1 yeast inh: inactive

How did Cc1ccc(C2c3[nH]c4ccccc4c3C[C@H]3C(=O)N(c4ccccc4C(=O)N4CCC(C(=O)O)CC4)C(=O)N23)cc1 (stereo partly specified) do in these assays?
Arr AP2 block: inactive; NLRP3 yeast inh: inactive; PolyA inhibitor: inactive; ALR inh: inactive; Pemphigus Ab inh: inactive; NALP1 yeast inh: inactive

Results for COc1ccc(Cl)cc1NC(=O)NCCN1CCNC1=O ?
Arr AP2 block: 60.0; NLRP3 yeast inh: inactive; PolyA inhibitor: inactive; ALR inh: inactive; NALP1 yeast inh: inactive; Arr-AP2 CP1: inactive; GST GSH counter: inactive

Results for CCc1ccccc1NC(=O)CNC(=O)c1cn(Cc2ccccc2)nc1-c1cccnc1 ?
Arr AP2 block: 64; NLRP3 yeast inh: inactive; ALR inh: inactive; Pemphigus Ab inh: inactive; Arr-AP2 CP1: inactive; GST GSH counter: inactive

What do the screens show for `COc1ccc2nc3cccc(OC)c3nc2c1`?
Arr AP2 block: inactive; NLRP3 yeast inh: inactive; PolyA inhibitor: inactive; Pemphigus Ab inh: inactive; NALP1 yeast inh: inactive

What do the screens show for `COc1ccc(NC(=S)N(CCCN2CCCC(C)C2)Cc2cccs2)cc1` (stereo unspecified)?
Arr AP2 block: 54; NLRP3 yeast inh: inactive; PolyA inhibitor: inactive; ALR inh: inactive; NALP1 yeast inh: inactive; Arr-AP2 CP1: inactive; GST GSH counter: inactive

How did NC(=O)C1CCN(C(=O)c2ccc(Cl)c(NC(=O)c3cccs3)c2)CC1 do in these assays?
Pemphigus Ab inh: inactive

What do the screens show for `COc1cccc(C(=O)NCc2ccco2)c1OC`?
Arr AP2 block: inactive; NLRP3 yeast inh: inactive; PolyA inhibitor: inactive; ALR inh: inactive; Pemphigus Ab inh: inactive; NALP1 yeast inh: inactive

What do the screens show for `CC(=O)Nc1cccc(-c2csc(N)n2)c1`?
Arr AP2 block: 54.9; NLRP3 yeast inh: inactive; PolyA inhibitor: inactive; ALR inh: 98.4; Pemphigus Ab inh: inactive; NALP1 yeast inh: inactive; Arr-AP2 CP1: inactive; GST GSH counter: inactive

Screens as filed in PubChem.
